Test results from ChEMBL document CHEMBL1926577, “Novel 1,3,4-heterodiazole analogues: synthesis and in-vitro antitumor activity” (2012).

Experiments:
Type in all cases: functional
CCRF-CEM = experiment: Growth inhibition of human CCRF-CEM cells at 10 uM after 48 hrs by coulter counter method; details: read-out: GI
Method in brief: (§1)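 NCI 60-cell-line panel, single dose. Compound dissolved first in DMSO, then diluted in phosphate-buffered saline so that every final dilution held under 1% DMSO. Duplicate wells received cells at 6 × 10⁴ cells/ml. Controls held PBS/DMSO at the same dilution. Plates were incubated 48 h at 37 °C under 5% CO₂. Cells were then diluted 10-fold in saline and counted on a Coulter counter, with counts corrected for the dilution. Results are given as percent growth inhibition.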

HL-60(TB) = experiment: Growth inhibition of human HL-60(TB) cells at 10 uM after 48 hrs by coulter counter method; details: HL-60, 48 h, read-out: GI
Method in brief: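 Single-dose screen on the NCI 60-line panel (leukemia subpanel). Compound is dissolved in DMSO and diluted in PBS, with final DMSO below 1%. Duplicate wells hold 6 × 10⁴ cells/ml at 37 °C, 5% CO₂, for 48 h. Cells are counted by Coulter counter after 10-fold saline dilution. Read-out is percent growth versus PBS/DMSO controls, expressed as % growth inhibition.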

K562 = experiment: Growth inhibition of human K562 cells at 10 uM after 48 hrs by coulter counter method; details: K562, 48 h, read-out: GI; method in brief: as §1
MOLT-4 = experiment: Growth inhibition of human MOLT4 cells at 10 uM after 48 hrs by coulter counter method; details: MOLT-4, 48 h, read-out: GI; method in brief: as §1
RPMI-8226 = experiment: Growth inhibition of human RPMI8226 cells at 10 uM after 48 hrs by coulter counter method; details: RPMI-8226, 48 h, read-out: GI; method in brief: as §1
SR = experiment: Growth inhibition of human SR cells at 10 uM after 48 hrs by coulter counter method; details: read-out: GI; method in brief: as §1
A549 = experiment: Growth inhibition of human A549 cells at 10 uM after 48 hrs by coulter counter method; details: A549, 48 h, read-out: GI; method in brief: as §1
EKVX = experiment: Growth inhibition of human EKVX cells at 10 uM after 48 hrs by coulter counter method; details: read-out: GI; method in brief: as §1
NCI-H226 = experiment: Growth inhibition of human NCI-H226 cells at 10 uM after 48 hrs by coulter counter method; details: NCI-H226, 48 h, read-out: GI; method in brief: as §1
NCI-H23 = experiment: Growth inhibition of human NCI-H23 cells at 10 uM after 48 hrs by coulter counter method; details: NCI-H23, 48 h, read-out: GI; method in brief: as §1
NCI-H322M = experiment: Growth inhibition of human NCI-H322M cells at 10 uM after 48 hrs by coulter counter method; details: read-out: GI; method in brief: as §1
NCI-H522 = experiment: Growth inhibition of human NCI-H522 cells at 10 uM after 48 hrs by coulter counter method; details: NCI-H522, 48 h, read-out: GI; method in brief: as §1
HCT-116 = experiment: Growth inhibition of human HCT116 cells at 10 uM after 48 hrs by coulter counter method; details: HCT-116, 48 h, read-out: GI; method in brief: as §1
HCT-15 = experiment: Growth inhibition of human HCT15 cells at 10 uM after 48 hrs by coulter counter method; details: HCT-15, 48 h, read-out: GI; method in brief: as §1
HT-29 = experiment: Growth inhibition of human HT-29 cells at 10 uM after 48 hrs by coulter counter method; details: HT-29, 48 h, read-out: GI; method in brief: as §1
KM12 = experiment: Growth inhibition of human KM12 cells at 10 uM after 48 hrs by coulter counter method; details: KM12, 48 h, read-out: GI; method in brief: as §1
SF-268 = experiment: Growth inhibition of human SF268 cells at 10 uM after 48 hrs by coulter counter method; details: SF-268, 48 h, read-out: GI; method in brief: as §1
SF-295 = experiment: Growth inhibition of human SF295 cells at 10 uM after 48 hrs by coulter counter method; details: SF-295, 48 h, read-out: GI; method in brief: as §1
SNB-19 = experiment: Growth inhibition of human SNB19 cells at 10 uM after 48 hrs by coulter counter method; details: SNB-19, 48 h, read-out: GI; method in brief: as §1
SNB-75 = experiment: Growth inhibition of human SNB75 cells at 10 uM after 48 hrs by coulter counter method; details: SNB-75, 48 h, read-out: GI; method in brief: as §1
U-251 = experiment: Growth inhibition of human U251 cells at 10 uM after 48 hrs by coulter counter method; details: U-251, 48 h, read-out: GI; method in brief: as §1
LOX IMVI = experiment: Growth inhibition of human LOXIMVI cells at 10 uM after 48 hrs by coulter counter method; details: read-out: GI; method in brief: as §1
Malme-3M = experiment: Growth inhibition of human MALME-3M cells at 10 uM after 48 hrs by coulter counter method; details: read-out: GI; method in brief: as §1
M14 = experiment: Growth inhibition of human M14 cells at 10 uM after 48 hrs by coulter counter method; details: M14, 48 h, read-out: GI; method in brief: as §1
MDA-MB-435 = experiment: Growth inhibition of human MDA-MB-435 cells at 10 uM after 48 hrs by coulter counter method; details: MDA-MB-435, 48 h, read-out: GI; method in brief: as §1
SK-MEL-2 = experiment: Growth inhibition of human SK-MEL-2 cells at 10 uM after 48 hrs by coulter counter method; details: SK-MEL-2, 48 h, read-out: GI; method in brief: as §1
SK-MEL-28 = experiment: Growth inhibition of human SK-MEL-28 cells at 10 uM after 48 hrs by coulter counter method; details: SK-MEL-28, 48 h, read-out: GI; method in brief: as §1
SK-MEL-5 = experiment: Growth inhibition of human SK-MEL-5 cells at 10 uM after 48 hrs by coulter counter method; details: SK-MEL-5, 48 h, read-out: GI; method in brief: as §1
UACC-257 = experiment: Growth inhibition of human UACC257 cells at 10 uM after 48 hrs by coulter counter method; details: UACC-257, 48 h, read-out: GI; method in brief: as §1
UACC-62 = experiment: Growth inhibition of human UACC62 cells at 10 uM after 48 hrs by coulter counter method; details: UACC-62, 48 h, read-out: GI; method in brief: as §1
IGROV-1 = experiment: Growth inhibition of human IGROV1 cells at 10 uM after 48 hrs by coulter counter method; details: IGROV-1, 48 h, read-out: GI; method in brief: as §1
OVCAR-8 = experiment: Growth inhibition of human OVCAR8 cells at 10 uM after 48 hrs by coulter counter method; details: OVCAR-8, 48 h, read-out: GI; method in brief: as §1
NCI/ADR-RES = experiment: Growth inhibition of human NCI/ADR-RES cells at 10 uM after 48 hrs by coulter counter method; details: read-out: GI; method in brief: as §1
786-0 = experiment: Growth inhibition of human 786-0 cells at 10 uM after 48 hrs by coulter counter method; details: 786-0, 48 h, read-out: GI; method in brief: as §1
A498 = experiment: Growth inhibition of human A498 cells at 10 uM after 48 hrs by coulter counter method; details: A498, 48 h, read-out: GI; method in brief: as §1
ACHN = experiment: Growth inhibition of human ACHN cells at 10 uM after 48 hrs by coulter counter method; details: read-out: GI; method in brief: as §1
CAKI-1 = experiment: Growth inhibition of human Caki1 cells at 10 uM after 48 hrs by coulter counter method; details: CAKI-1, 48 h, read-out: GI; method in brief: as §1
SN12C = experiment: Growth inhibition of human SN12C cells at 10 uM after 48 hrs by coulter counter method; details: read-out: GI; method in brief: as §1
TK-10 = experiment: Growth inhibition of human TK10 cells at 10 uM after 48 hrs by coulter counter method; details: TK-10, 48 h, read-out: GI; method in brief: as §1
UO-31 = experiment: Growth inhibition of human UO31 cells at 10 uM after 48 hrs by coulter counter method; details: UO-31, 48 h, read-out: GI; method in brief: as §1
PC-3 = experiment: Growth inhibition of human PC3 cells at 10 uM after 48 hrs by coulter counter method; details: PC-3, 48 h, read-out: GI; method in brief: as §1
MCF7 = experiment: Growth inhibition of human MCF7 cells at 10 uM after 48 hrs by coulter counter method; details: MCF7, 48 h, read-out: GI; method in brief: as §1
BT-549 = experiment: Growth inhibition of human BT549 cells at 10 uM after 48 hrs by coulter counter method; details: BT-549, 48 h, read-out: GI; method in brief: as §1
T47D = experiment: Growth inhibition of human T47D cells at 10 uM after 48 hrs by coulter counter method; details: read-out: GI; method in brief: as §1
MDA-MB-468 = experiment: Growth inhibition of human MDA-MB-468 cells at 10 uM after 48 hrs by coulter counter method; details: MDA-MB-468, 48 h, read-out: GI; method in brief: as §1

## O=C1CN2N=C(c3ccc(Cl)cc3)OC2=N1
CCRF-CEM
  inhibition of growth at 10 µM: < 10%
HL-60(TB)
  inhibition of growth at 10 µM: < 10%
K562
  inhibition of growth at 10 µM: 17.2%
MOLT-4
  inhibition of growth at 10 µM: < 10%
RPMI-8226
  inhibition of growth at 10 µM: < 10%
SR
  inhibition of growth at 10 µM: < 10%
A549
  inhibition of growth at 10 µM: < 10%
EKVX
  inhibition of growth at 10 µM: < 10%
NCI-H226
  inhibition of growth at 10 µM: < 10%
NCI-H23
  inhibition of growth at 10 µM: < 10%
NCI-H322M
  inhibition of growth at 10 µM: < 10%
NCI-H522
  inhibition of growth at 10 µM: 18.9%
HCT-116
  inhibition of growth at 10 µM: < 10%
HCT-15
  inhibition of growth at 10 µM: < 10%
HT-29
  inhibition of growth at 10 µM: < 10%
KM12
  inhibition of growth at 10 µM: < 10%
SF-268
  inhibition of growth at 10 µM: < 10%
SF-295
  inhibition of growth at 10 µM: < 10%
SNB-19
  inhibition of growth at 10 µM: < 10%
SNB-75
  inhibition of growth at 10 µM: < 10%
U-251
  inhibition of growth at 10 µM: < 10%
LOX IMVI
  inhibition of growth at 10 µM: < 10%
Malme-3M
  inhibition of growth at 10 µM: < 10%
M14
  inhibition of growth at 10 µM: < 10%
MDA-MB-435
  inhibition of growth at 10 µM: < 10%
SK-MEL-2
  inhibition of growth at 10 µM: < 10%
SK-MEL-28
  inhibition of growth at 10 µM: < 10%
SK-MEL-5
  inhibition of growth at 10 µM: < 10%
UACC-257
  inhibition of growth at 10 µM: < 10%
UACC-62
  inhibition of growth at 10 µM: < 10%
IGROV-1
  inhibition of growth at 10 µM: < 10%
OVCAR-8
  inhibition of growth at 10 µM: < 10%
NCI/ADR-RES
  inhibition of growth at 10 µM: < 10%
786-0
  inhibition of growth at 10 µM: < 10%
A498
  inhibition of growth at 10 µM: < 10%
ACHN
  inhibition of growth at 10 µM: < 10%
CAKI-1
  inhibition of growth at 10 µM: < 10%
SN12C
  inhibition of growth at 10 µM: < 10%
TK-10
  inhibition of growth at 10 µM: < 10%
UO-31
  inhibition of growth at 10 µM: 26.8%
PC-3
  inhibition of growth at 10 µM: < 10%
MCF7
  inhibition of growth at 10 µM: < 10%
BT-549
  inhibition of growth at 10 µM: < 10%
T47D
  inhibition of growth at 10 µM: < 10%
MDA-MB-468
  inhibition of growth at 10 µM: < 10%
